We go through 12 molecules from ChEMBL document CHEMBL1177701, “Synthesis, biological evaluation, and structure-activity relationships of dithiolethiones as inducers of cytoprotective phase 2 enzymes” (J Med Chem, 2010).

For orientation: pKa means the negative logarithm of the acid dissociation constant. Read a high pKa as a group that holds its proton tightly.

Data set [1] is described as follows: Dissociation constant, pKa of the compound. The class given is physicochemical.
The subject of data set [2] is Rattus norvegicus. The data set is described as follows: Ex vivo induction of GST in Sprague-Dawley rat bladder at 7.5 umol/kg/day, po for 10 days measured on day 11 relative to control. The data set is classed as functional. The gist of the method: (§1)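 Female Sprague-Dawley rats, 6 per group, gavaged with compound at 7.5 µmol/kg/day or soya oil for 10 days and killed on day 11. Bladder homogenized in ice-cold 0.2% Triton X-100 and cleared by centrifugation. NQO1 activity measured by the Ernster method, GST by the Habig method. Reported as treated/control mean ± SEM, ANOVA with Student-Newman-Keuls test.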

In data set [3] the test system is Rattus norvegicus. The data set is described as follows: Ex vivo induction of NQO1 in Sprague-Dawley rat bladder at 7.5 umol/kg/day, po for 10 days measured on day 11 relative to control. The class given is functional. Put shortly:
as §1

Data set [4] concerns NBT2. As to the kind of experiment: Induction of GCL protein expression in Nrf gene knockout rat NBT2 cells at 25 uM after 24 hrs Western blot analysis. The class given is functional, cell-based. Put shortly: (§2)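 NBT-II cells transfected with Nrf2 stealth RNAi or control RNAi (0.584 nmol per dish, lipofectamine 2000) for 48 h. Then treated with compound at 25 µM or vehicle for 24 h, with 0.1% DMSO final. Lysates analyzed by Western blot for Nrf2, GCL, GST-α, GST-μ and NQO1, with GAPDH as loading control.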
(In western blotting, separated proteins are transferred to a membrane and probed.)

Data set [5] has as its target T1, Nuclear factor erythroid 2-related factor 2 (Rattus norvegicus) (UniProt O54968).
T1 sequence (whole entry): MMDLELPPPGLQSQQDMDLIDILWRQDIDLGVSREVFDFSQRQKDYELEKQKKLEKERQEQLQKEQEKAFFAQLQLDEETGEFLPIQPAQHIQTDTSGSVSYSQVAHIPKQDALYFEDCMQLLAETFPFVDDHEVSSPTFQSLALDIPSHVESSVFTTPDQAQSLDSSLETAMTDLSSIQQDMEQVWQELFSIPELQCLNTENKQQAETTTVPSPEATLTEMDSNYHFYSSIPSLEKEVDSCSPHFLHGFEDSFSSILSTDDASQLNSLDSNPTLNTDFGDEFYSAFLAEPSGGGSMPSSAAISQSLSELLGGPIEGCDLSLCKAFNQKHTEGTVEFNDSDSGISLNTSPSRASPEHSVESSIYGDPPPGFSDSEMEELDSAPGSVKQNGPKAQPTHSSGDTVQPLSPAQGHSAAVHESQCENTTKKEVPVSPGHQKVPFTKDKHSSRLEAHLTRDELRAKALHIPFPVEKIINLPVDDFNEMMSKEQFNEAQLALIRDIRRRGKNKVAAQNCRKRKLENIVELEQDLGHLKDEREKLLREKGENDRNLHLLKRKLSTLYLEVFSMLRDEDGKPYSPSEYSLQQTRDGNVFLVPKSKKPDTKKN
The data set is described as follows: Induction of Nrf in wild type rat NBT2 cells at 25 uM after 24 hrs Western blot analysis. The data set is classed as functional, cell-based. The gist of the method: as §2

Data set [6] deals with Rattus norvegicus. As to the kind of experiment: Ex vivo induction of NQO1 in Sprague-Dawley rat stomach at 7.5 umol/kg/day, po for 10 days measured on day 11 relative to control. The data set is classed as functional. Put shortly:
(§3)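 Organs taken from the same rats used for the bladder study: female Sprague-Dawley, compound at 7.5 µmol/kg/day by gavage or soya oil for 10 days, killed on day 11. GI contents rinsed out under cold water and tissues stored at −80°C. Homogenized in 0.2% Triton X-100 and centrifuged. Supernatant NQO1 activity measured by the Ernster method, expressed as treated/control.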

In data set [7] the target is T1, Nuclear factor erythroid 2-related factor 2 (Rattus norvegicus). As to the kind of experiment: Induction of Nrf-mediated NQO1 protein expression in wild type rat NBT2 cells at 25 uM after 24 hrs Western blot analysis. The data set is classed as functional, cell-based. The gist of the method:
as §2

Data set [8] has as its system NBT2. As to the kind of experiment: Induction of GST-pi protein expression in rat NBT2 cells at 25 to 50 uM after 24 hrs by Western blot analysis. The data set is classed as functional, cell-based. The gist of the method: (§4)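 NBT-II rat bladder carcinoma cells grown in MEM with 10% FBS. Plated overnight, then exposed to compound at 25 or 50 µM for 24 h, with 0.1% DMSO final. Cells trypsinized, lysed with 1 mM PMSF and sonicated. 25-40 µg protein taken for Western blot, GAPDH as loading control. At least two experiments.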

Data set [9] concerns NBT2. As to the kind of experiment: Induction of GST-alpha protein expression in rat NBT2 cells after 24 hrs by Western blot analysis. The data set is classed as functional, cell-based. Put shortly:
as §4

In data set [10] the test system is Rattus norvegicus. The data set is described as follows: Ex vivo induction of NQO1 in Sprague-Dawley rat duodenum at 7.5 umol/kg/day, po for 10 days measured on day 11 relative to control. The data set is classed as functional. The gist of the method:
as §3

For data set [11], the system named is Rattus norvegicus. The data set is described as follows: Ex vivo induction of NQO1 in Sprague-Dawley rat colon at 7.5 umol/kg/day, po for 10 days measured on day 11 relative to control. The class given is functional. Put shortly:
as §3

Data set [12] deals with NBT2. The data set is described as follows: Induction of GCL protein expression in rat NBT2 cells at 25 to 50 uM after 24 hrs by Western blot analysis. The class given is functional, cell-based. Put shortly:
as §4

Data set [13] has as its system NBT2. The data set is described as follows: Induction of NQO1 protein expression in Nrf gene knockout rat NBT2 cells at 25 uM after 24 hrs Western blot analysis. The class given is functional, cell-based. The gist of the method:
as §2

In data set [14] the test system is Rattus norvegicus. The data set is described as follows: Ex vivo induction of NQO1 in Sprague-Dawley rat kidney at 7.5 umol/kg/day, po for 10 days measured on day 11 relative to control. The data set is classed as functional. Put shortly: as §3
Data set [15] concerns NBT2. The data set is described as follows: Induction of GST-mu protein expression in rat NBT2 cells after 24 hrs by Western blot analysis. The data set is classed as functional, cell-based. The gist of the method:
as §4

In data set [16] the test system is Rattus norvegicus. The data set is described as follows: Ex vivo induction of NQO1 in Sprague-Dawley rat lung at 7.5 umol/kg/day, po for 10 days measured on day 11 relative to control. The class given is functional. The gist of the method:
as §3

The subject of data set [17] is NBT2. As to the kind of experiment: Induction of GST-mu protein expression in Nrf gene knockout rat NBT2 cells at 25 uM after 24 hrs Western blot analysis. The class given is functional, cell-based. Put shortly: as §2
Data set [18] deals with Rattus norvegicus. As to the kind of experiment: Ex vivo induction GST-alpha protein expression in Sprague-Dawley rat bladder at 7.5 umol/kg/day, po for 10 days measured on day 11 by Western blot analysis. The data set is classed as functional, organism-based. The gist of the method: (§5)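 Female Sprague-Dawley rats, 3 per group, gavaged once daily with compound at 7.5 µmol/kg or soya oil vehicle for 10 days. Killed on day 11. Bladder homogenized in 10 mM Tris-HCl pH 7.4, 0.25 M sucrose, 1 mM PMSF, 1 µg/ml leupeptin. 25-40 µg protein run by SDS-PAGE, then Western blot, with GAPDH as loading control.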

Data set [19] concerns Rattus norvegicus. As to the kind of experiment: Ex vivo induction GST-mu protein expression in Sprague-Dawley rat bladder at 7.5 umol/kg/day, po for 10 days measured on day 11 by Western blot analysis. The data set is classed as functional, organism-based. The gist of the method:
as §5

In data set [20] the test system is NBT2. The data set is described as follows: Induction of NQO1 protein expression in rat NBT2 cells after 24 hrs by Western blot analysis. The class given is functional, cell-based. The gist of the method:
as §4

The test system of data set [21] is Rattus norvegicus. The data set is described as follows: Ex vivo induction of NQO1 in Sprague-Dawley rat jejunum at 7.5 umol/kg/day, po for 10 days measured on day 11 relative to control. The class given is functional. The gist of the method:
as §3

The target in data set [22] is T1, Nuclear factor erythroid 2-related factor 2 (Rattus norvegicus). The data set is described as follows: Induction of Nrf-mediated GST-mu protein expression in wild type rat NBT2 cells at 25 uM after 24 hrs Western blot analysis. The class given is functional, cell-based. The gist of the method: as §2
Data set [23] has as its system Rattus norvegicus. The data set is described as follows: Ex vivo induction GST-pi protein expression in Sprague-Dawley rat bladder at 7.5 umol/kg/day, po for 10 days measured on day 11 by Western blot analysis. The class given is functional, organism-based. Put shortly:
as §5

Data set [24] deals with Rattus norvegicus. The data set is described as follows: Ex vivo induction of NQO1 in Sprague-Dawley rat ileum at 7.5 umol/kg/day, po for 10 days measured on day 11 relative to control. The class given is functional. Put shortly: as §3
The target of data set [25] is T1, Nuclear factor erythroid 2-related factor 2 (Rattus norvegicus). As to the kind of experiment: Induction of Nrf-mediated GCL protein expression in wild type rat NBT2 cells at 25 uM after 24 hrs Western blot analysis. The data set is classed as functional, cell-based. The gist of the method: as §2
Data set [26] relates to NBT2. As to the kind of experiment: Induction of GST-alpha protein expression in Nrf gene knockout rat NBT2 cells at 25 uM after 24 hrs Western blot analysis. The data set is classed as functional, cell-based. Put shortly:
as §2

Data set [27] has as its target T1, Nuclear factor erythroid 2-related factor 2 (Rattus norvegicus). As to the kind of experiment: Induction of Nrf-mediated GST-alpha protein expression in wild type rat NBT2 cells at 25 uM after 24 hrs Western blot analysis. The class given is functional, cell-based. Put shortly:
as §2

Data set [28] relates to Rattus norvegicus. As to the kind of experiment: Ex vivo induction of NQO1 in Sprague-Dawley rat liver at 7.5 umol/kg/day, po for 10 days measured on day 11 relative to control. The data set is classed as functional. The gist of the method: as §3
Data set [29] deals with Rattus norvegicus. The data set is described as follows: Ex vivo induction GCL protein expression in Sprague-Dawley rat bladder at 7.5 umol/kg/day, po for 10 days measured on day 11 by Western blot analysis. The class given is functional, organism-based. The gist of the method: as §5

The structures appear in SMILES notation. Active and inactive are the calls of the source. No cut-off for these calls is given here.

In data set [1], `O=C(O)c1cssc1=S` came in with a pKa of 2.8. Besides, the “fold change (FC)” value in the data set with Rattus norvegicus [2] is 2.11; in the data set on Rattus norvegicus [3], 3.69.
Consider `CC1CCc2c1ssc2=S` (configuration not stated), for which the “fold change (FC)” value is listed as 1.3 with Rattus norvegicus [2] and 1.91 with Rattus norvegicus [3].
Turning to `COC(=O)c1c(C)ssc1=S`, the “fold change (FC)” value in the data set with Rattus norvegicus [2] and with Rattus norvegicus [3] was 1.24 each time.
For `CCOC(=O)c1cc(=S)ss1`, the entries for the “fold change (FC)” value in the data set on Rattus norvegicus [2] and in the data set on Rattus norvegicus [3] were 1.09 and 1.13, respectively.
For the molecule `O=c1ssc2c1CCC2`, the “fold change (FC)” value turned out to be 1.11 in the data set with Rattus norvegicus [2] and 1.24 with Rattus norvegicus [3].
On the same counts, the results for `CCOC(=O)c1c(N)ssc1=S` are 1.25 and 2.03.
With `CCOC(=O)C1CCc2c1ssc2=S` (configuration not stated), the outcome with NBT2 [4], in the data set with NBT2 [8], with NBT2 [13], in the data set with NBT2 [17], with Rattus norvegicus [23] and with NBT2 [26] was inactive. In addition, the outcome (in data set [5]; in [7]; with NBT2 [12]; with Rattus norvegicus [18]; with Rattus norvegicus [19]; in data set [22]) was Active. For the same molecule, the outcome (in data set [25]; in data set [27]; in the data set with Rattus norvegicus [29]) was Active. For the same molecule, the “fold change (FC)” value was found to be 2.29 in the data set on Rattus norvegicus [2]; 1.93 in the data set on Rattus norvegicus [6]; 1.53 with Rattus norvegicus [10]; 1 with Rattus norvegicus [11]; 1.86 in the data set with Rattus norvegicus [14]; 1.17 in the data set on Rattus norvegicus [16]. In addition, the “fold change (FC)” value in the data set with Rattus norvegicus [3] came to 4.47; with Rattus norvegicus [21] it was 1.38; in the data set on Rattus norvegicus [24], 1.2; in the data set on Rattus norvegicus [28] it was 1.17. Besides, the Activity entry with NBT2 [9], with NBT2 [15] and with NBT2 [20] was “Dose-dependent effect” each time.
Turning to `O=c1ccss1`, the “fold change (FC)” value with Rattus norvegicus [2] is on record as 1.01; with Rattus norvegicus [3] it was 1.26.
As for `Cc1ssc(=S)c1C(=O)O`, the results for the “fold change (FC)” value with Rattus norvegicus [2] and in the data set on Rattus norvegicus [3] were 0.99 and 1.1, respectively.
As to `S=c1ssc(S)c1-c1ccccc1`, the “fold change (FC)” value is 1.03 in the data set with Rattus norvegicus [2] and 1.11 in the data set on Rattus norvegicus [3].
In the case of `S=c1ssc2c1CCCCC2`, the results for the “fold change (FC)” value with Rattus norvegicus [2] and with Rattus norvegicus [3] were 1.14 and 1.2, respectively.
In [1], `O=C(O)c1cc(=S)ss1` came in with a pKa of 1.2. Moreover, the “fold change (FC)” value with Rattus norvegicus [2] is listed as 1.11; in the data set with Rattus norvegicus [3], 1.27.
